Assay outcomes: PubChem BioAssay, several laboratories
NRP1-CendR mod: modulators of CendR peptide binding to NRP-1, primary screen, biochemical, fluorescence polarization, uHTS | Neuropilin-1 (Homo sapiens), O14786 | FAM-RPARPAR peptide binding to NRP-1 | inhibition, % at 25 µM | hit rate 0.85% among 360,000;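 active = inhibition or corrected inhibition above about 18%, plus a signal ratio from 0.5 to 1.5, limit read from the data, passing the limit was not always enough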
CaV13 FRET inh: Primary screen for inhibitors of IQ motif and Ca2+-dependent inactivation inhibitor domain binding in CACNA1D, Förster resonance energy transfer in living cells, …; HEK cells, CFP/YFP FRET ICDI-IQ, plate reader, 10 min; percent FRET-ratio fall versus neutral wells; inhibition, % at 12.3 µM; hit rate 0.098% among 340,000;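 active = mean replicate inhibition of at least 30% and at least 1% of replicates passing that level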;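 also: 0% = median of the neutral control wells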
ADAM17 inh: ADAM17 inhibitors, primary screen, biochemical, QFRET; hit rate 0.83% among 370,000; AID 720648, 2013; recombinant ADAM17, EDANS/DABCYL FRET peptide cleavage; inhibition, % at 6.95 µM;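 active = inhibition above the mean of compounds lying between control limits plus 3 SD, set per campaign, cut at about 8.5% in these data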;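 also: 0% = DMSO-only wells as the low control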
ADAM10 inh: human ADAM10 inhibitors, primary screen, biochemical, QFRET, HTS; AID 720582, 2013; Disintegrin and metalloproteinase domain-containing protein 10 (Homo sapiens), O14672; recombinant ADAM10, EDANS/DABCYL FRET peptide cleavage, 3 h; inhibition, % at 7 µM; hit rate 0.62% among 370,000;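 active = inhibition above a per-campaign cutoff equal to the mean of compounds falling between control-based bounds plus 3 SD, cut at about 20% in these data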;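 also: 0% = DMSO wells while the 100% control is not disclosed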
Arrestin-AP2 inh: inhibitors of beta-arrestin/AP2 binding, primary screen, biochemical, GPCR trafficking, flow cytometry; beta-arrestin 1 C-terminal peptide binding to AP2 beta2-adaptin appendage (human); FITC-arrestin peptide / GST-AP2 beads; AP2 beta2 appendage carries R879A mutation; AID 504490, 2011; hit rate 0.31% among 340,000; inhibition, % at 10 µM;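 active = inhibition above a set limit, near 3 SD of compounds lacking own fluorescence, cut at about 54% in these data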;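 also: plate controls were DMSO wells for no effect and 5 µM unlabelled arrestin peptide for full effect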
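test system = AP2 appendage R879A on GSH beads | buffer or medium = PBS plus Tween 20 (0.05%) and BSA (0.1%) | incubation = 12 min plus 1 h, RT | detection = bead flow cytometry, FITC channel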
FAS-TE inh: FAS thioesterase domain inhibitors, primary screen, biochemical, fluorescence intensity, uHTS | Fatty acid synthase (Homo sapiens), P49327 | recombinant FAS-TE, OMFH fluorogenic substrate, fluorescence endpoint | inhibition, % at 15 µM | hit rate 0.67% among 360,000;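 active = compounds whose normalised, plate-corrected inhibition of enzyme fluorescence in the single-dose primary screen is 50% or more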;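 also: 0% = DMSO with enzyme and 100% = substrate without enzyme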
ADAM10 counter: ADAM10 inhibitors, counter-screen for ADAM17 exosite inhibitor project, biochemical, FRET, human ADAM10. shares compounds with ADAM17 inh. inhibition, % at 6.95 µM. recombinant ADAM10, EDANS/DABCYL FRET peptide cleavage, 3 h. hit rate 47% among 2,900. AID 743256, 2014;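 active = mean inhibition over the triplicate runs exceeds the activity threshold set in the earlier primary screen, cut at about 20% in these data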;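 also: 0% = DMSO wells and 100% = marimastat wells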
ADAM17 confirm: ADAM17 inhibitors, hit retest, confirmation, biochemical, QFRET peptide cleavage; recombinant ADAM17, EDANS/DABCYL QFRET peptide cleavage; inhibition, % at 6.95 µM; hit rate 65% among 2,900; AID 743257, 2014; shares compounds with ADAM17 inh;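 active = mean inhibition across replicates above the hit cutoff set in the primary screen, cut at about 8.5% in these data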;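 also: 0% = DMSO wells and 100% = marimastat wells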
* marks the source's active call; other numbers are inactive results; · = no result shown. Rows were chosen to be rich in hits. Some 2.9% of all compounds tested hit in one or more screens of this group.

SMILES	NRP1-CendR mod	CaV13 FRET inh	ADAM17 inh	ADAM10 inh	Arrestin-AP2 inh	FAS-TE inh	ADAM10 counter	ADAM17 confirm
C[C@H](NC(=O)c1nc[nH]c1C(=O)NCc1ccccc1)C(=O)OC(C)(C)C	6.5	-8.6	2.2	6.1	2.1	0.8	·	·
NC1=C(Cl)C(=O)c2ccc(S(N)(=O)=O)cc2C1=O	22.8	-6.3	-4.0	-8.7	4.2	35.4	·	·
O=C1OCc2ccc([N+](=O)[O-])cc21	13.9	-5.3	-2.6	-6.9	-14.2	-5.2	·	·
O=C(C1=C[C@@H](C2CCCCC2)C[C@@H](OCc2ccc(CO)cc2)O1)N1CCN(Cc2ccc3c(c2)OCO3)CC1	3.0	-6.8	10.3*	17.6	-7.8	26.0	27.0*	17.8*
CN(CCc1ccccc1)C(C(=O)Nc1ccc2c(c1)OCCO2)c1ccnc2ccccc12 (centres undefined)	-44.2	·	2.5	4.2	·	25.7	·	·
Fc1ccc(NCc2n[nH]c(=S)n2Cc2ccccc2)cc1	4.8	-4.6	11.4*	15.5	-14.0	-2.3	10.6	8.6
CN(C)c1ccc(CNC(=O)/C=C/[C@H]2O[C@@H](n3cnc4c(NC(=O)c5ccccc5)ncnc43)[C@H](O)[C@@H]2O)cc1	3.8	-4.2	-3.0	-16.9	·	0.8	·	·
O=C(CCCC(=O)OCC(=O)c1cccs1)Nc1ccc(Oc2ccccc2)cc1	23.2*	·	8.9*	9.0	-11.1	14.5	9.5	4.7
COc1ccc(NC(=O)CNc2cc(S(=O)(=O)N3CCOCC3)ccc2NCC2CCCO2)cc1 (centres undefined)	-128.2	-2.4	-0.6	-6.1	-7.1	3.3	·	·
O=C1CC(c2ccco2)CC(O)=C1C=Nc1cc(Cl)ccc1O (centres undefined)	-22.9	-6.0	11.4*	17.6	7.1	24.9	-30.4	-5.6
C/C(=N\N=C(/N)SC1CC(=O)N(c2ccc(Cl)cc2)C1=O)c1cccs1 (centres undefined)	6.3	-8.0	10.8*	15.4	2.0	17.1	35.2*	17.8*
Cc1nc2ccc(S(=O)(=O)NCC(=O)NCc3ccc4c(c3)OCO4)cc2s1	1.4	·	11.0*	3.6	5.8	-5.0	18.3	14.5*
COc1cc(C2C3=C(CC(C)(C)CC3=O)N(C)C3=C2C(=O)CC(C)(C)C3)ccc1O	-6.7	4.6	-5.5	-6.3	11.8	-6.0	·	·
CCOc1ccc(S(=O)(=O)N2CCN(C(=O)c3ccccc3Cc3ccccc3)CC2)cc1	5.4	-6.2	-2.6	0.0	2.9	-3.2	·	·
Cc1csc(-c2cnn(-c3ccccc3)c2NC(=O)c2ccc(C(F)(F)F)cc2)n1	4.1	·	9.3*	12.6	28.1	11.5	17.8	11.2*
Cc1ccc(C(=O)CSc2cc(C)nc(SCC(=O)c3ccccc3)n2)cc1	1.0	-5.5	-0.6	6.4	-1.7	23.7	·	·
COCCNC(=S)N1C[C@H]2CON(C)[C@H]2C[C@H]1c1ccccc1Br	·	-2.7	9.4*	-2.2	·	·	-9.9	-1.6
CN(C)S(=O)(=O)c1cc([N+](=O)[O-])ccc1N1CCCCCC1	9.0	-4.1	10.3*	13.2	-7.9	10.6	18.1	10.7*
CC(NC(=O)COC(=O)c1c[nH]c2ccccc12)c1ccccc1 (centres undefined)	-12.0	-6.2	-4.0	-14.2	-4.6	-5.3	·	·
COc1ccc(-c2n[nH]c(=S)n2-c2ccc(Br)cc2)cc1OC	15.4	-17.9	10.5*	1.6	-4.2	4.3	2.1	36.8*
CCCCOC(=O)c1ccc(NC(=O)COC(=O)C2CC2C)cc1 (centres undefined)	-8.1	-12.0	1.4	6.0	·	11.1	·	·
CCOC(=O)C1=C[C@@H](C(C)(C)C)N(S(=O)(=O)c2ccc([N+](=O)[O-])cc2)[C@H]1c1cccc(Cl)c1	·	-4.1	-3.6	1.3	·	·	·	·
CSc1ccccc1NC(=O)Nc1cccc(Cl)c1	3.0	-6.5	9.7*	13.9	8.0	18.9	15.3	10.1*
CC(=O)NC(c1cccs1)c1cc([N+](=O)[O-])c2cccnc2c1O (centres undefined)	8.7	-12.7	10.6*	14.9	·	10.9	36.4*	18.9*
CCOC(=O)[C@H]1[C@H]2COc3ccc(Br)cc3[C@@H]2N2C(=O)CN(Cc3ccc(C)cc3)C(=O)[C@@]12C	-10.4	-5.4	9.6*	16.4	18.9	22.8	28.1*	16.8*
SMILES	NRP1-CendR mod	CaV13 FRET inh	ADAM17 inh	ADAM10 inh	Arrestin-AP2 inh	FAS-TE inh	ADAM10 counter	ADAM17 confirm
CCS(=O)(=O)Nc1ccc2c(c1)C(=O)N(C)[C@@H]1CC[C@H](CC(=O)NCCCN3CCOCC3)O[C@H]1CO2	·	·	1.6	4.5	·	·	·	·
CC(C)=CCc1c2c(c3occ(-c4ccc(O)cc4)c(=O)c3c1O)C=CC(C)(C)O2	11.6	·	9.5*	19.0	1.7	28.7	21.3*	15.2*
O=C(Nc1ccncc1)Nc1cccc(Cl)c1Cl	-12.9	-6.4	-3.4	3.2	5.8	5.0	·	·
Cc1cc(C)cc(C(=O)NCC(=O)OCC(=O)N2CCN(S(=O)(=O)c3ccc4ccccc4c3)CC2)c1	-4.3	-3.7	10.1*	14.5	0.6	14.1	26.3*	12.3*
COc1ccc(Cn2nnnc2C(c2cccs2)N2CCOCC2)cc1 (centres undefined)	3.0	-4.8	8.7*	4.6	·	-3.5	5.8	10.7*
CCN1C(=O)[C@@H]2[C@@H](c3ccc(-c4cccc(Cl)c4)c(OC)c3)N3CCCC[C@@]3(C(=O)OC)[C@@H]2C1=O	-9.1	-9.2	9.9*	13.3	16.1	25.1	20.3*	16.1*
CCOC(=O)c1c(NC(=O)CSc2c[nH]c3ccccc23)sc2c1CCCC2	-2.2	-5.1	9.7*	8.8	-3.4	24.0	23.9*	16.7*
